4 compounds from ChEMBL document CHEMBL1124204, “Thiophene systems. 9. Thienopyrimidinedione derivatives as potential antihypertensive agents” (1988) can be followed below.

For one assay, the system named is Canis familiaris. In words: Intravenous dose required to produce a 20-fold rightward shift in the phenylephrine dose-response curve in the dog. Type of assay: functional, Canis lupus familiaris. The method, boiled down: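 Mongrel dogs, anesthetized and bilaterally vagotomized. Mean arterial pressure was recorded via carotid cannula, and drug was given iv through the jugular vein. Phenylephrine dose–response curves were run before and after antagonist. The iv dose (μg/kg) producing a 20-fold rightward shift (DR20) was calculated; n = animals tested.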

Assay [1] deals with Rattus norvegicus. In words: Evaluated for blood pressure lowering activity in the conscious spontaneously hypertensive rats (SHR) (time to peak (h)) at a dose of 1.25 mg/kg. The class given is functional. The method, boiled down: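 Conscious adult male SHR in restrainers at 32 °C, with tail-cuff and pulse-transducer SBP recording. Groups of 4–6 got a single gavage dose in 0.5% methylcellulose or vehicle alone. SBP was sampled at 0.5, 1, 2, 3 and 4 h post-dose, and the time (h) at which the peak SBP change occurred was recorded.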

For assay [2], the system named is Rattus norvegicus. In words: Intravenous dose required to produce a 50% inhibition of the phenylephrine pressor response in the spontaneously hypertensive rats. The class given is functional. The gist of the method: (§1)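 Adult male SHR, anesthetized and bilaterally vagotomized. A carotid artery was cannulated for mean arterial pressure and a jugular vein for iv dosing. Phenylephrine pressor responses were measured before and after antagonist. The iv dose (μg/kg) giving 50% inhibition of the pressor response (ED50) was reported with fiducial limits.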

Assay [3] is filed under the species Rattus norvegicus. In words: Peroral dose required to produce a 50 mmHg drop in systolic blood pressure (SBP) in the spontaneously hypertensive rats. As to conditions: Artery, po. The class given is functional. The method, boiled down:
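Adult male SHR, conscious, tail-cuff indirect SBP at 32 °C. Groups of 4–6 were given single oral gavage doses of 0.5–20 mg/kg in 0.5% methylcellulose, with SBP followed over 4 h. The dose giving a 50 mmHg SBP fall (ED50SBP, mg/kg po) was calculated by regression analysis with 95% fiducial limits; n = animals tested.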

Assay [4] concerns Rattus norvegicus. In words: Evaluated for blood pressure lowering activity in spontaneously hypertensive rats (maximum change of systolic blood pressure (SBP)) at a dose of 1.25 mg/kg. The class given is functional, Artery. The method, boiled down: (§2)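 Adult male SHR, conscious, restrained in a chamber at 32 °C. SBP measured indirectly by tail cuff with a pneumatic pulse transducer. After baseline, groups of 4–6 received a single oral gavage dose or vehicle (0.5% methylcellulose). SBP was read at 0.5, 1, 2, 3 and 4 h, and the maximum SBP change ± SEM was reported against the vehicle effect.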

Assay [5] deals with Rattus norvegicus. In words: Time to peak fall in systolic blood pressure in spontaneously hypertensive rats after oral administration of 0.5 mg/kg of the compound.
Assay [6] deals with Rattus norvegicus. In words: Evaluated for blood pressure lowering activity in spontaneously hypertensive rats (maximum change of systolic blood pressure (SBP)) at a dose of 0.5 mg/kg. Type of assay: functional, Artery. The method, boiled down:
as §2

For assay [7], the system named is Rattus norvegicus. In words: Evaluated for blood pressure lowering activity in spontaneously hypertensive rats (maximum change of systolic blood pressure (SBP)) at a dose of 20 mg/kg. Type of assay: functional, Artery. The method, boiled down:
as §2

For assay [8], the system named is Rattus norvegicus. In words: Time to reach peak blood pressure lowering effect in spontaneously hypertensive rats after oral administration of 20 mg/kg of the compound.
For assay [9], the system named is Rattus norvegicus. In words: Intravenous dose required to produce 50% inhibition of the phenylephrine pressor response in the spontaneously hypertensive rats. Type of assay: functional. The gist of the method: as §1

As usually defined, the ED50 is the dose at which the effect has come halfway, by size or by number of responders. Read a high ED50 as a need for a large dose.

For the compound `COc1ccccc1N1CCN(CCn2c(=O)[nH]c3ccccc3c2=O)CC1`, the DR20 in the assay on Canis familiaris is 10 µg/kg. This compound also showed a Time in the assay with Rattus norvegicus [1] of 0.5 h. For the same compound, the ED50 with Rattus norvegicus [2] is 0.0033 mg/kg; in the assay filed under Rattus norvegicus [3], 0.54 mg/kg. In addition, the “Delta SBP” value in the assay with Rattus norvegicus [4] was -54 mmHg.
In turn, `COc1ccccc1N1CCN(CCn2c(=O)[nH]c3cscc3c2=O)CC1.Cl` came in with a Time in the assay with Rattus norvegicus [5] of 0.5 h. For the same compound, the DR20 in the assay with Canis familiaris stood at 3 µg/kg. In addition, the “Delta SBP” value in the assay with Rattus norvegicus [6] is -83 mmHg. The results for the ED50 in the assay on Rattus norvegicus [2] and in the assay listed under Rattus norvegicus [3] were 0.0017 mg/kg and 0.21 mg/kg, respectively.
For the compound `COc1ccccc1N1CCN(CCn2c(=O)[nH]c3sc(C)c(C)c3c2=O)CC1`, in the assay with Rattus norvegicus [7], the “Delta SBP” value was -50 mmHg. The compound also yielded a Time in the assay with Rattus norvegicus [8] of 1 h.
`COc1cc2nc(N3CCN(C(=O)c4ccco4)CC3)nc(N)c2cc1OC` [PRAZOSIN]: the DR20 in the assay on Canis familiaris stood at 300 µg/kg. The values for the ED50 in the assay on Rattus norvegicus [9] and in the assay filed under Rattus norvegicus [3] were 0.0104 mg/kg and 0.22 mg/kg, respectively. The compound also returned a Time with Rattus norvegicus [1] of 0.5 h. The “Delta SBP” value in the assay with Rattus norvegicus [4] is listed as -60 mmHg.
